Experimental data collected from several papers.
Lines come from different studies, so protocols differ.
Target: G protein-coupled receptor kinase 4 (GRK4, Homo sapiens, UniProt P32298)

SMILES	test	conditions	quantity	value
CN(C)CC#Cc1ccc(OCCCc2sc(N3CCc4cccc(C(=O)Nc5nc6ccccc6s5)c4C3)nc2C(=O)O)c(F)c1	cell-free assay, competition with immobilised ligand	1 µM	remaining binding	100%
O=C1NC(=O)c2cc(Nc3ccc(F)cc3)c(Nc3ccc(F)cc3)cc21	cell-free assay	0.5 µM	remaining signal	103%
CC(C)(C)c1nc(-c2cccc(NS(=O)(=O)c3c(F)cccc3F)c2F)c(-c2ccnc(N)n2)s1	enzyme activity, inhibitor, radiometric	1 µM	remaining activity	59%
CC(=O)N1CCC(c2ccc(C(=O)NC(=N)N)cc2C(F)(F)F)CC1	cell-free assay, competition with immobilised ligand	1 µM	remaining binding	100%
CCCS(=O)(=O)Nc1ccc(F)c(C(=O)c2c[nH]c3ncc(-c4ccc(Cl)cc4)cc23)c1F	enzyme activity, inhibitor	1 µM	inhibition	< 10%
O=C(Nc1ccc(Oc2ccc(F)cc2)cc1)N1CCc2ncccc2[C@H]1c1ccc(F)cc1	cell-free assay, competition with immobilised ligand	1 µM	remaining binding	93%
N#CCCc1ccc2c(c1)-c1[nH]c3ccc([N+](=O)[O-])cc3c1CC(=O)N2	cell-free assay	0.5 µM	remaining signal	101%
O=C(Nc1cnn(-c2csc(C(=O)NC3COC3)c2)c1)Nc1c(F)cccc1Cl	enzyme activity, inhibitor	5 µM	remaining activity	93.6%
c1ccc(N2CCN(Cc3nc4ccccc4[nH]3)CC2)nc1	binding, competition with immobilised ligand	1 µM	remaining binding	100%
Cc1sc(C(=O)NC2COC2)cc1-n1cc(NC(=O)Nc2c(F)cccc2Cl)cn1	enzyme activity, inhibitor	10 µM	remaining activity	113%
COc1cc2c(N3CCN(C(=O)Nc4ccc(OC(C)C)cc4)CC3)ncnc2cc1OCCCN1CCCCC1	cell-free assay	0.5 µM	remaining signal	106%
CN(C)C1CCN(CC#Cc2nn(C3CCCC3)c3nc(NCc4ccccc4)ncc23)C1 (centres unmarked)	enzyme activity, inhibitor, FRET	10 µM	inhibition	-6%
Nc1ncnc2occ(-c3ccc(NC(=O)Nc4cc(C(F)(F)F)ccc4F)cc3)c12	cell-free assay, inhibitor	20 µM	remaining signal	89%
COc1cc2ncnc(Nc3ccc(Oc4ccccc4)cc3C)c2cc1OC	enzyme activity, inhibitor	1 µM	inhibition	-2%
